This is an account of results in ChEMBL document CHEMBL4334452, “Monosaccharide Analogues of Anticancer Peptide R-Lycosin-I: Role of Monosaccharide Conjugation in Complexation and the Potential of Lung Cancer Targeting and Therapy” (J Med Chem, 2019).

Activity calls are given as the source filed them. No cut-off for these calls is given here. *1 amine or outer side, *2 acyl side, *3 side chain or, on linkers, in order; H or OH if unused. Where a SMILES comes first, the peptide text is derived from it. The star is where a group is joined. NH(CH2)3O(βDGlc) = OC[C@H]1O[C@@H](OCCCN*)[C@H](O)[C@@H](O)[C@@H]1O; Glutaryl = O=C(CCCC(=O)[*:2])[*:1]

The test system of data set [1] is A549. Kind of data set: Induction of mitochondrial membrane disruption in human A549 cells assessed as increase in cytochrome C level in cytoplasm at 15 uM measured after 24 hrs by immunofluorescence assay. In kind it is functional, cell-based. In outline:
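A549 cells given 15 µM peptide for 24 h, permeabilized 2 min with 0.5% Triton X-100 and blocked 30 min in 10% sheep serum/PBS. Anti-CytC (1:100) applied 2 h at RT, then fluorescent goat anti-mouse secondary (1:200) for 1 h. Confocal imaging; untreated cells served as control.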

Data set [2] deals with A549. In words: Induction of apoptosis in human A549 cells assessed as appearance of surface bubbling at 15 uM measured after 24 hrs by scanning electron microscopic analysis. In kind it is functional, cell-based.
The subject of data set [3] is A549. In words: Induction of apoptosis in human A549 cells assessed as appearance of apoptotic bodies at 15 uM measured after 24 hrs by scanning electron microscopic analysis. It is filed as functional, cell-based.
Data set [4] concerns HEK-293T. In words: Cytotoxicity against HEK293T cells assessed as reduction in cell viability measured after 24 hrs by CCK8 assay. It is filed as cell-based, Homo sapiens. The settings on record: Homo sapiens, HEK-293T. An outline of the steps: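 Cells (A549, H460, H1437, PC-3, HGC-27, MDA-MB-231, HEK-293T, L-02) seeded at about 2×10^3/well and grown overnight. Treated 24 h with a peptide concentration series in serum-free medium. Viability by CCK-8; IC50 taken as 50% inhibition versus untreated cells. Average of three experiments, each in triplicate.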
Background: Formazan colour is commonly taken as a measure of viable cells.

Data set [5] has as its target T1, Solute carrier family 2, facilitated glucose transporter member 1 (Homo sapiens) (UniProt P11166).
T1 sequence (whole entry): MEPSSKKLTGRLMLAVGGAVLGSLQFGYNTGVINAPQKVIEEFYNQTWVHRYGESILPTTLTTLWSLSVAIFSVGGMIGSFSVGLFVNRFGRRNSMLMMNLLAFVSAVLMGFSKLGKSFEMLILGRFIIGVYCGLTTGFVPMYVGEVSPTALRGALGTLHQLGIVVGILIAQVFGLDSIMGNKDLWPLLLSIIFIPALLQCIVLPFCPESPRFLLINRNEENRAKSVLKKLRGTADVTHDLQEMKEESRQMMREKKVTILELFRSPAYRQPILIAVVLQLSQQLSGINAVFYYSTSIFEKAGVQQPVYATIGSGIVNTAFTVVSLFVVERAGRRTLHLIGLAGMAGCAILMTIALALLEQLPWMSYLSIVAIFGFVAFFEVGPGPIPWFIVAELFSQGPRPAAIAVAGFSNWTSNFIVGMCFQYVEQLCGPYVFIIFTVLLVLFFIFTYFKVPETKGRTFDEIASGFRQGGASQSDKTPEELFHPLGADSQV
Kind of data set: Binding affinity to GLUT1 in human A549 cells assessed as cytotoxicity by measuring reduction in cell viability at 15 uM by trypan blue staining-based assay. In outline: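 A549 cells stained with trypan blue after peptide treatment at 15 µM. Dead cells appear blue and live cells unstained; live cells were counted.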

The test system of data set [6] is A549. In words: Induction of apoptosis in human A549 cells assessed as viable cells at 8 uM measured after 4 hrs by Annexin V-FITC/propidium iodide staining-based flow cytometry (reference value: 95.4%). In kind it is functional. The settings on record: A549, 4 h, read-out: Activity. In outline:
(§1)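 A549 cells grown 24 h, trypsinized, then resuspended in medium with 8 µM peptide for 4 h at 37 °C. Cells washed with cold PBS, stained with Annexin V-FITC/PI, and analysed by flow cytometry.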
Background: Flow cytometry measures light scatter and fluorescence of single cells or particles in a stream.

Data set [7] relates to A549. In words: Induction of apoptosis in human A549 cells assessed as early apoptotic cells at 8 uM measured after 4 hrs by Annexin V-FITC/propidium iodide staining-based flow cytometry (reference value: 0.39%). It is filed as functional. An outline of the steps: as §1
Data set [8] has as its system A549. Kind of data set: Induction of morphological changes in human A549 cells assessed as cell shrinkage at 15 uM measured after 24 hrs by scanning electron microscopic analysis. In kind it is functional, cell-based.
Data set [9] addresses T1, Solute carrier family 2, facilitated glucose transporter member 1 (Homo sapiens). Kind of data set: Binding affinity to GLUT1 in human A549 cells assessed as cytotoxicity by measuring LDH release at 12.5 uM measured after 2 hrs relative to control. In kind it is cell-based. In outline: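 A549 cells at 2×10^3/well, allowed to adhere overnight, then exposed to peptide over a concentration series for 2 h. LDH release measured with a kit, absorbance at 490 nm. 1% Triton X-100 taken as 100% release; n=3.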
Background: LDH leaks from cells whose membrane has failed.

Data set [10] has as its system A549. Kind of data set: Induction of morphological changes in 3D spheroids of human A549 cells assessed as disruption of cell morphology at 30 uM treated every 2 days for 6 days measured every 3 days during compound dosing by microscopic analysis. In kind it is functional, cell-based. In outline:
(§2)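 A549 3D spheroids, one per well, in 10% medium with peptide at 30 µM final. Dosed at day 0, then re-added at days 2 and 4, for 6 days total. Spheroids washed thrice, then imaged and sized at days 0, 3 and 6. Viability read by CCK-8.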

For data set [11], the system named is A549. Kind of data set: Induction of morphological changes in 3D spheroids of human A549 cells assessed as cell shrinkage at 30 uM treated every 2 days for 6 days measured every 3 days during compound dosing by microscopic analysis. It is filed as functional, cell-based. In outline:
as §2

The test system of data set [12] is A549. Kind of data set: Induction of morphological changes in 3D spheroids of human A549 cells assessed as reduction in spheroid volume at 30 uM treated every 2 days for 6 days measured every 3 days during compound dosing by microscopic analysis. In kind it is functional, cell-based. An outline of the steps: as §2
The target in data set [13] is T1, Solute carrier family 2, facilitated glucose transporter member 1 (Homo sapiens). In words: Binding affinity to GLUT1 in human A549 cells harboring luciferase gene assessed as cytotoxicity by measuring reduction in cell viability after 24 hrs by CCK8 assay. It is filed as cell-based.
Data set [14] is described as follows: Drug uptake in spleen of Balb/c nu/nu mouse xenografted with human A549 cells expressing luciferase gene at 9 mg/kg, ip measured after 6 hrs by fluorescence assay. In kind it is ADME, organism-based. The following applies: in vivo.
The nature of data set [15]: Drug uptake in spleen of Balb/c nu/nu mouse xenografted with human A549 cells expressing luciferase gene at 3 mg/kg administered intratumorally measured after 6 hrs by fluorescence assay. It is filed as ADME, organism-based. The settings on record: in vivo, other.
The nature of data set [16]: Drug uptake in liver of Balb/c nu/nu mouse xenografted with human A549 cells expressing luciferase gene at 9 mg/kg, ip measured after 6 hrs by fluorescence assay. It is filed as ADME, organism-based. The following applies: in vivo.
The test system of data set [17] is A549. Kind of data set: Antitumor activity against human A549 cells expressing luciferase gene xenografted in Balb/c nu/nu mouse assessed as tumor growth inhibition at 9 mg/kg, ip administered every 2 days for seven times measured on day 14 by bioluminescent imaging analysis. In kind it is functional, organism-based. In outline:
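Male BALB/c nu/nu mice, 4-6 weeks old, carrying subcutaneous A549-luciferase xenografts in the right back. Dosing started when tumors reached 100-200 mm³ (day 0), five per group. Peptide was given at 9 mg/kg i.p. in 200 µL every other day for 7 doses; PBS served as control. Bioluminescent imaging on day 14; tumor size and body weight tracked. Tumors fixed in paraformaldehyde, paraffin-sectioned, TUNEL-stained.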

The nature of data set [18]: Toxicity in Balb/c nu/nu mouse xenografted with human A549 cells expressing luciferase gene assessed as change in body weight at 9 mg/kg, ip administered every 2 days for seven times measured on day 14. In kind it is organism-based. The following applies: in vivo, 48 h. In outline: (§3)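 Male BALB/c nu/nu mice, 4–6 weeks old, carrying subcutaneous A549-luciferase tumours (right back, cells in sterile PBS), dosed at a tumour size of 100–200 mm³; five per group, PBS controls. Two regimens: 9 mg/kg i.p. (200 µL) every other day ×7, ended day 14; or 3 mg/kg intratumoral (100 µL) every 3 days ×4, ended day 12. Body weight was monitored throughout.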

Data set [19] in a line: Toxicity in Balb/c nu/nu mouse xenografted with human A549 cells expressing luciferase gene assessed as change in body weight at 3 mg/kg administered intratumorally every 3 days for four times measured on day 12. The following applies: in vivo, other, 72 h. In kind it is organism-based. In outline: as §3

One may read the IC50 as the concentration that gives 50% inhibition. As for `CC[C@H](C)[C@H](NC(=O)[C@H](Cc1ccccc1)NC(=O)[C@H](CCCNC(=N)N)NC(=O)[C@H](C)NC(=O)[C@@H](NC(=O)[C@H](CO)NC(=O)[C@H](CCCNC(=N)N)NC(=O)[C@H](CCSC)NC(=O)[C@H](C)NC(=O)[C@H](CCCNC(=N)N)NC(=O)[C@H](Cc1ccccc1)NC(=O)[C@H](Cc1c[nH]c2ccccc12)NC(=O)CNC(=O)[C@@H](N)CCCNC(=N)N)[C@@H](C)CC)C(=O)N[C@@H](C)C(=O)N[C@@H](CCCNC(=N)N)C(=O)N[C@@H](CCC(=O)O)C(=O)N[C@@H](CCCNC(=N)N)C(=O)N[C@@H](CC(C)C)C(=O)N[C@@H](CCCNC(=N)N)C(=O)N[C@@H](CCC(=O)O)C(=O)N[C@@H](Cc1cnc[nH]1)C(=O)N[C@@H](CC(C)C)C(=O)O` (H-RGWFRAMRSIARFIARERLREHL-OH), the outcome in data set [1], in [2], in [3], in data set [5], in [8] and in data set [10] was Active. In addition, the result in data set [11], in [12] and in data set [13] was Active. The IC50 in [4] is 25.8 µM. Also, in data set [6], the viability at 8 µM was 88.8%. Also, the Activity was 0.63% in [7], greater than 30% in [9], “Non-Toxic” in [18] and “Non-Toxic” in [19]. Besides, the Drug uptake entry in data set [14], in data set [15] and in data set [16] was “Active” throughout. Further, the TGI result in data set [17] was “Active”.
For `CC[C@H](C)[C@H](NC(=O)[C@H](Cc1ccccc1)NC(=O)[C@H](CCCNC(=N)N)NC(=O)[C@H](C)NC(=O)[C@@H](NC(=O)[C@H](CO)NC(=O)[C@H](CCCNC(=N)N)NC(=O)[C@H](CCSC)NC(=O)[C@H](C)NC(=O)[C@H](CCCNC(=N)N)NC(=O)[C@H](Cc1ccccc1)NC(=O)[C@H](Cc1c[nH]c2ccccc12)NC(=O)CNC(=O)[C@H](CCCNC(=N)N)NC(=O)CCCC(=O)NCCCO[C@@H]1O[C@H](CO)[C@@H](O)[C@H](O)[C@H]1O)[C@@H](C)CC)C(=O)N[C@@H](C)C(=O)N[C@@H](CCCNC(=N)N)C(=O)N[C@@H](CCC(=O)O)C(=O)N[C@@H](CCCNC(=N)N)C(=O)N[C@@H](CC(C)C)C(=O)N[C@@H](CCCNC(=N)N)C(=O)N[C@@H](CCC(=O)O)C(=O)N[C@@H](Cc1cnc[nH]1)C(=O)N[C@@H](CC(C)C)C(=O)O` ({NH(CH2)3O(βDGlc)-Glutaryl}-RGWFRAMRSIARFIARERLREHL-OH), the result in [1], in data set [2], in data set [3], in data set [5], in data set [8] and in [10] was Active. Further, the result in data set [11], in [12] and in [13] was Active. Also, the IC50 in [4] was determined as 37.4 µM. For the same molecule, in data set [6], the viability at 8 µM was 59.8%. Further, the Activity in data set [7] is 1.1%; in data set [9], greater than 30%; in data set [18], “Non-Toxic”; in data set [19], “Non-Toxic”. Also, the Drug uptake result in data set [14], in data set [15] and in data set [16] was “Active” each time. For the same molecule, the TGI result in data set [17] was “Active”.
